# Assay results reported in ChEMBL document CHEMBL2203123, “Synthesis and biological evaluation of some hydrazone derivatives as new anticandidal and anticancer agents” (Eur J Med Chem, 2012).
# Experiments:
# Candida albicans [1] = assay: Antifungal activity against Candida albicans ATCC 10231 after 24 hrs by microdilution susceptibility assay; assay type: functional; conditions: ATCC 10231, 24 h
# Procedure, shortened: (§1)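 Broth microdilution in Mueller Hinton Broth, compounds from DMSO stocks diluted serially; inocula standardized to 10^6 CFU/mL (McFarland 0.5) from overnight MHB cultures. Plates held 37 °C for 24 h; MIC taken as first well without turbidity, aided by 1% tetrazolium violet added for 3 h at 37 °C. Ketoconazole reference.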
# Candida parapsilosis = assay: Antifungal activity against Candida parapsilosis NRRL Y-12696 after 24 hrs by microdilution susceptibility assay; assay type: functional; conditions: Lodderomyces parapsilosis, NRRL Y-12696, 24 h; procedure, shortened: as §1
# Salmonella typhimurium [2] = assay: Genotoxicity against Salmonella typhimurium TA1535/pSK1002 assessed as growth factor ratio at 0.63 mg/ml by umuC assay in absence of S9 fraction; assay type: toxicity, organism-based; conditions: salmonella enterica subsp. enterica serovar typhimurium
# Procedure, shortened: (§2)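 umuC Easy CS: TA1535/pSK1002 grown overnight in ampicillin TG medium at 37 °C, then exposed 2 h at 37 °C to compounds at 5, 2.5, 1.25, 0.63 mg/mL with or without S9. Diluted into fresh medium for 2 h growth (OD600), then β-galactosidase with ONPG 30 min at 28 °C, OD420. Positive controls 2-aminoanthracene (+S9), […] (−S9).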
# Salmonella typhimurium [3] = assay: Genotoxicity against Salmonella typhimurium TA1535/pSK1002 assessed as induction ratio at 2.5 mg/ml by umuC assay in presence of S9 fraction; assay type: toxicity, organism-based; conditions: salmonella enterica subsp. enterica serovar typhimurium; procedure, shortened: as §2
# Salmonella typhimurium [4] = assay: Genotoxicity against Salmonella typhimurium TA98 assessed as fold increase in revertants at 5 mg/ml after 90 mins by Ames MPF test in absence of S9 fraction relative to baseline; assay type: toxicity, organism-based; conditions: salmonella enterica subsp. enterica serovar typhimurium, 1.5 h
# Procedure, shortened: (§3)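 Ames MPF fluctuation test, TA98 and TA100: overnight cultures reincubated 90 min, then exposed 90 min at 37 °C to compounds at 0.156-5 mg/mL (in DMSO) with or without 4.5% v/v S9; indicator medium added, 48 wells per sample scored yellow after 48 h, triplicate. Fold over baseline = mean positive wells / (mean of DMSO control + 1 SD).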
# Salmonella typhimurium [5] = assay: Genotoxicity against Salmonella typhimurium TA98 assessed as fold increase in revertants at 0.625 mg/ml after 90 mins by Ames MPF test in absence of S9 fraction relative to baseline; assay type: toxicity, organism-based; conditions: salmonella enterica subsp. enterica serovar typhimurium, 1.5 h; procedure, shortened: as §3
# Candida albicans [6] = assay: Antifungal activity against Candida albicans ATCC 90028 after 24 hrs by microdilution susceptibility assay; assay type: functional; conditions: ATCC 90028, 24 h; procedure, shortened: as §1
# Salmonella typhimurium [7] = assay: Genotoxicity against Salmonella typhimurium TA100 assessed as fold increase in revertants at 5 mg/ml after 90 mins by Ames MPF test in absence of S9 fraction relative to baseline; assay type: toxicity, organism-based; conditions: salmonella enterica subsp. enterica serovar typhimurium, 1.5 h; procedure, shortened: as §3
# Nakaseomyces glabratus = assay: Antifungal activity against Candida glabrata Anadolu University clinical isolate after 24 hrs by microdilution susceptibility assay; assay type: functional; procedure, shortened: as §1
# Salmonella typhimurium [8] = assay: Genotoxicity against Salmonella typhimurium TA98 assessed as fold increase in revertants at 2.5 mg/ml after 90 mins by Ames MPF test in presence of S9 fraction relative to baseline; assay type: toxicity, organism-based; conditions: salmonella enterica subsp. enterica serovar typhimurium, s9, 1.5 h; procedure, shortened: as §3
# Salmonella typhimurium [9] = assay: Genotoxicity against Salmonella typhimurium TA100 assessed as fold increase in revertants at 0.3125 mg/ml after 90 mins by Ames MPF test in presence of S9 fraction relative to baseline; assay type: toxicity, organism-based; conditions: salmonella enterica subsp. enterica serovar typhimurium, s9, 1.5 h; procedure, shortened: as §3
# A549 = assay: Cytotoxicity against human A549 cells after 24 hrs by XTT assay; assay type: functional, cell-based; conditions: A549, 24 h
# Procedure, shortened: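 A549 cells in RPMI 1640 with 10% fetal calf serum, penicillin/streptomycin, 37 °C, 5% CO2; 20,000 cells/well seeded, after 24 h exposed to compounds at 0.00316 µM-10 mM for 24 h. XTT mitochondrial activity read at 480 nm (reference 680 nm) after 3 h; % inhibition per concentration, IC50 by non-linear regression.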
# Salmonella typhimurium [10] = assay: Genotoxicity against Salmonella typhimurium TA100 assessed as fold increase in revertants at 2.5 mg/ml after 90 mins by Ames MPF test in presence of S9 fraction relative to baseline; assay type: toxicity, organism-based; conditions: salmonella enterica subsp. enterica serovar typhimurium, s9, 1.5 h; procedure, shortened: as §3
# Salmonella typhimurium [11] = assay: Genotoxicity against Salmonella typhimurium TA100 assessed as fold increase in revertants at 0.156 mg/ml after 90 mins by Ames MPF test in presence of S9 fraction relative to baseline; assay type: toxicity, organism-based; conditions: salmonella enterica subsp. enterica serovar typhimurium, s9, 1.5 h; procedure, shortened: as §3
# Salmonella typhimurium [12] = assay: Genotoxicity against Salmonella typhimurium TA1535/pSK1002 assessed as growth factor ratio at 1.25 mg/ml by umuC assay in presence of S9 fraction; assay type: toxicity, organism-based; conditions: salmonella enterica subsp. enterica serovar typhimurium; procedure, shortened: as §2
# [13] = Genotoxicity against Salmonella typhimurium TA1535/pSK1002 assessed as induction ratio at 1.25 mg/ml by umuC assay in absence of S9 fraction; assay type: toxicity, organism-based; conditions: salmonella enterica subsp. enterica serovar typhimurium, Salmonella typhimurium TA1535/pSK1002 without S9 fraction; procedure, shortened: as §2
# Salmonella typhimurium [14] = assay: Genotoxicity against Salmonella typhimurium TA98 assessed as fold increase in revertants at 1.25 mg/ml after 90 mins by Ames MPF test in presence of S9 fraction relative to baseline; assay type: toxicity, organism-based; conditions: salmonella enterica subsp. enterica serovar typhimurium, s9, 1.5 h; procedure, shortened: as §3
# Salmonella typhimurium [15] = assay: Genotoxicity against Salmonella typhimurium TA100 assessed as fold increase in revertants at 2.5 mg/ml after 90 mins by Ames MPF test in absence of S9 fraction relative to baseline; assay type: toxicity, organism-based; conditions: salmonella enterica subsp. enterica serovar typhimurium, 1.5 h; procedure, shortened: as §3
# Salmonella typhimurium [16] = assay: Genotoxicity against Salmonella typhimurium TA1535/pSK1002 assessed as growth factor ratio at 5 mg/ml by umuC assay in absence of S9 fraction; assay type: toxicity, organism-based; conditions: salmonella enterica subsp. enterica serovar typhimurium; procedure, shortened: as §2
# Salmonella typhimurium [17] = assay: Genotoxicity against Salmonella typhimurium TA100 assessed as fold increase in revertants at 0.3125 mg/ml after 90 mins by Ames MPF test in absence of S9 fraction relative to baseline; assay type: toxicity, organism-based; conditions: salmonella enterica subsp. enterica serovar typhimurium, 1.5 h; procedure, shortened: as §3
# Salmonella typhimurium [18] = assay: Genotoxicity against Salmonella typhimurium TA100 assessed as fold increase in revertants at 0.625 mg/ml after 90 mins by Ames MPF test in absence of S9 fraction relative to baseline; assay type: toxicity, organism-based; conditions: salmonella enterica subsp. enterica serovar typhimurium, 1.5 h; procedure, shortened: as §3
# [19] = Genotoxicity against Salmonella typhimurium TA1535/pSK1002 assessed as induction ratio at 1.25 mg/ml by umuC assay in presence of S9 fraction; assay type: toxicity, organism-based; conditions: salmonella enterica subsp. enterica serovar typhimurium, Salmonella typhimurium TA1535/pSK1002 with S9 fraction; procedure, shortened: as §2
# Salmonella typhimurium [20] = assay: Genotoxicity against Salmonella typhimurium TA98 assessed as fold increase in revertants at 0.3125 mg/ml after 90 mins by Ames MPF test in presence of S9 fraction relative to baseline; assay type: toxicity, organism-based; conditions: salmonella enterica subsp. enterica serovar typhimurium, s9, 1.5 h; procedure, shortened: as §3
# [21] = Genotoxicity against Salmonella typhimurium TA1535/pSK1002 assessed as induction ratio at 5 mg/ml by umuC assay in absence of S9 fraction; assay type: toxicity, organism-based; conditions: salmonella enterica subsp. enterica serovar typhimurium, Salmonella typhimurium TA1535/pSK1002 without S9 fraction; procedure, shortened: as §2
# Salmonella typhimurium [22] = assay: Genotoxicity against Salmonella typhimurium TA1535/pSK1002 assessed as growth factor ratio at 2.5 mg/ml by umuC assay in absence of S9 fraction; assay type: toxicity, organism-based; conditions: salmonella enterica subsp. enterica serovar typhimurium; procedure, shortened: as §2
# Salmonella typhimurium [23] = assay: Genotoxicity against Salmonella typhimurium TA98 assessed as fold increase in revertants at 5 mg/ml after 90 mins by Ames MPF test in presence of S9 fraction relative to baseline; assay type: toxicity, organism-based; conditions: salmonella enterica subsp. enterica serovar typhimurium, s9, 1.5 h; procedure, shortened: as §3
# Salmonella typhimurium [24] = assay: Genotoxicity against Salmonella typhimurium TA100 assessed as fold increase in revertants at 1.25 mg/ml after 90 mins by Ames MPF test in absence of S9 fraction relative to baseline; assay type: toxicity, organism-based; conditions: salmonella enterica subsp. enterica serovar typhimurium, 1.5 h; procedure, shortened: as §3
Compound,MIC (Candida albicans [1]) [µg/mL],MIC (Candida parapsilosis) [µg/mL],Ratio (Salmonella typhimurium [2]),Ratio (Salmonella typhimurium [3]),fold change (FC) (Salmonella typhimurium [4]),fold change (FC) (Salmonella typhimurium [5]),MIC (Candida albicans [6]) [µg/mL],fold change (FC) (Salmonella typhimurium [7]),MIC (Nakaseomyces glabratus) [µg/mL],fold change (FC) (Salmonella typhimurium [8]),fold change (FC) (Salmonella typhimurium [9]),IC50 (A549) [µM],fold change (FC) (Salmonella typhimurium [10]),fold change (FC) (Salmonella typhimurium [11]),Ratio (Salmonella typhimurium [12]),fold induction at 1.25 mg/ml [13],fold change (FC) (Salmonella typhimurium [14]),fold change (FC) (Salmonella typhimurium [15]),Ratio (Salmonella typhimurium [16]),fold change (FC) (Salmonella typhimurium [17]),further results
Cn1nnnc1SCC(=O)N/N=C/c1ccccc1[N+](=O)[O-],500,500,1.068,1.014,1.14,1.47,62.5,1.33,250,2.22,1.08,1600,2.2,1.35,0.879,1.51,2,0.67,1.281,1.67,fold change (FC) (Salmonella typhimurium [18]): 0.83; fold induction at 1.25 mg/ml [19]: 1.18; fold change (FC) (Salmonella typhimurium [20]): 1.22; fold induction at 5 mg/ml [21]: 1.43; Ratio (Salmonella typhimurium [22]): 1.03; fold change (FC) (Salmonella typhimurium [23]): 1.11; fold change (FC) (Salmonella typhimurium [24]): 1.33
Cn1nnnc1SCC(=O)N/N=C/c1ccc(O)cc1,500,1000,1.009,0.657,0.26,0.13,1000,0,500,0.53,0.63,> 10000,0.63,0.63,1.277,0.99,0.63,0.33,2.049,0.41,fold change (FC) (Salmonella typhimurium [18]): 0.66; fold induction at 1.25 mg/ml [19]: 0.699; fold change (FC) (Salmonella typhimurium [20]): 0.53; fold induction at 5 mg/ml [21]: 0.661; Ratio (Salmonella typhimurium [22]): 1.397; fold change (FC) (Salmonella typhimurium [23]): 0.63; fold change (FC) (Salmonella typhimurium [24]): 0.91
